ABCB1 block: blocks JC-1 efflux by human ABCB1 transporter | CCRF-Adr cells, flow cytometry | inhibition, % at 6.6 µM | P08183 | hit rate 0.067% among 190,000; in the data active = inhibition above about 40%;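 also: higher value means more JC-1 retained so stronger ABCB1 efflux block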
ABCG2 block: inhibitors of human ABCG2 transporter, ABCB1 counter-screen | IgMXP3 cells, JC-1 efflux, flow cytometry | AID 1325 | inhibition, % at 6.6 µM | hit rate 0.1% among 190,000 | Q9UNQ0;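 active = inhibition above 80%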
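Test system: ABCG2 IgMXP3 and barcoded ABCB1 CCRF-Adr cell mix; Schedule: cells with compound and JC-1, 10 min at 25 °C, rotating, no wash; Technique: flow cytometry of retained JC-1 fluorescence; Measure: % inhibition of efflux relative to nicardipine and DMSO; Controls: nicardipine high and DMSO low controls.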
FLuc act counter: firefly luciferase counter-screen for stimulation assays; ATPlite luciferase biochemical, luminescence, 10 min; 0 = ATP-free wells, 1 = DMSO control; activation factor at 10 µM; 200,000 tested, under 10 active; P08659;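 active = luciferase activation factor, scaled between plate controls, of at least 2 with compound at 10 µM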
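test system = cell-free luciferase reagent | medium = PBS as buffer for the ATP substrate | dosing = test compounds dosed from 2 mM stocks in 100% DMSO | incubation = 10 min at ambient temperature | detection = luminescence measurement of luciferase light output | benchmarks = low control with PBS replacing ATP, high control enzyme plus ATP without compound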
FLuc inh counter: inhibits firefly luciferase, flagging false hits in luciferase inhibition screens | P08659 | ATPLite firefly luciferase biochemical luminescence, 10 min | inhibition, % at 10 µM | hit rate 1.5% among 200,000 | AID 1006;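 active = inhibition above about 50% when tested at 10 µM, limit read from the data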
Diaphorase act: activates diaphorase or chemically reduces, flagging diaphorase assay artifacts. Diaphorase/resazurin coupled assay, resorufin fluorescence, 16 min; stronger effect = higher value; 1 = vehicle wells, 0 = NADH-free wells. activation factor at 20 µM. hit rate 0.005% among 190,000. AID 1229;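 active = diaphorase activity raised at least twofold by the compound at 20 µM; inactive = activation factor below 2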
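Material: Purified diaphorase enzyme from Clostridium kluyveri | Buffer or medium: 50 mM HEPES pH 7.4 with 4.542 mM MgCl2, 0.005% Tween 20 | Times: 16 min enzyme reaction, ambient temperature | Signal: Red resorufin fluorescence at 544/590 nm excitation/emission | Measure: Increased resorufin signal from activators or reducing compounds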
ABCB6 inh 2: inhibitors of human ABC transporter ABCB6; Q9NP58; K562-ABCB6 porphyrin accumulation, flow cytometry, 1 h; stronger effect = lower value; fluorescence ratio to DMSO, % at 10 µM; hit rate 0.19% among 360,000; AID 602162;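 active = fluorescence ratio to DMSO below 75%, the collection mean minus 3 SD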;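 also: signal is porphyrin accumulated inside mitochondria; lower ratio means ABCB6 inhibition with less porphyrin fluorescence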
Target sequence (Q9NP58 whole entry, looked up): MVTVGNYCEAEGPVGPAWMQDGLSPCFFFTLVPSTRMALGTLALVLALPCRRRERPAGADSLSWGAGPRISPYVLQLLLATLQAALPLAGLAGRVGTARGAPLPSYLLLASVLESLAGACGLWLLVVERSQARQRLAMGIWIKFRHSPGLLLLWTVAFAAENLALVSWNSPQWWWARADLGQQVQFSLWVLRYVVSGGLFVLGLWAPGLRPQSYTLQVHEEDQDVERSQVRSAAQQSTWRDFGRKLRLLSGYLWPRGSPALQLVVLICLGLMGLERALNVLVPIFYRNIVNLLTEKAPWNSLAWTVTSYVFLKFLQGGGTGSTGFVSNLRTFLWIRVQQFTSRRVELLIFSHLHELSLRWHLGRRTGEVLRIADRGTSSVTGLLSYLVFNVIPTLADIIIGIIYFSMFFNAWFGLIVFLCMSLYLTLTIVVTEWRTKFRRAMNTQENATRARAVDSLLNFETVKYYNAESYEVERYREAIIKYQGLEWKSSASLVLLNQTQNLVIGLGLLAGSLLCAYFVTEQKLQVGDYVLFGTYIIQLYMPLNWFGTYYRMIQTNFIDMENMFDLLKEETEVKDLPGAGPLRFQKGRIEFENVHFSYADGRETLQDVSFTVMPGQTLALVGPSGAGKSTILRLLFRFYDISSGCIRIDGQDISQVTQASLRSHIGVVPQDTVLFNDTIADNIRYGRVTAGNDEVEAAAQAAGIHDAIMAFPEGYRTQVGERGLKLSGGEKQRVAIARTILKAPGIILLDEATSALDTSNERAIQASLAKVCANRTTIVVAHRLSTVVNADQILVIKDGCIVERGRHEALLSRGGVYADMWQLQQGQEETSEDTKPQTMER
Large screens that a line does not name were inactive. The sample as a whole holds a higher share of hits than the screen did.

CCCn1c(C)cc(C(=O)COC(=O)c2ccc[nH]c2=O)c1C	FLuc inh counter 65.3
O=C(Nc1ccccc1)c1ccc2c(c1)OCCO2	FLuc inh counter 64.9
Cc1sc2ncnc(N=Nc3c(O)[nH]c4ccccc34)c2c1C	FLuc inh counter 50
NS(=O)(=O)c1cc(C(=O)OCC(=O)c2ccc3c(c2)OCCO3)ccc1Cl	FLuc inh counter 92
O=C(/C=C/c1ccccc1Cl)Nc1cccc(O)c1	FLuc inh counter 84
Cc1cc(-c2cn3ccccc3n2)c(C)n1-c1ccccc1	FLuc inh counter 94
COc1cccc(-c2nnc(-c3ccc(C)o3)o2)c1	FLuc inh counter 86.4
COc1ccc(C(=O)N2CCN(C)C(=O)[C@@H]2C)cc1OC1CCN(C(C)C)CC1	none (no result: ABCB1 block, ABCG2 block, FLuc act counter, FLuc inh counter, Diaphorase act)
COC(=O)c1ccccc1NC(=O)COC(=O)c1ccccc1N=Nc1ccc(N(C)C)cc1	none
COc1ccc(/C=N/Nc2nnc(-c3ncc[nH]3)c3ccccc23)cc1	FLuc inh counter 72
CCc1cccc(NC(=O)c2cccc3c2C(=O)N(CC2CCCO2)C3)c1 (centres undefined)	none (no result: ABCB1 block, ABCG2 block, FLuc act counter, FLuc inh counter, Diaphorase act)
COC(=O)c1cn(NC(=O)c2cccc(N(C)C)c2)c(=O)c2ccccc12	ABCB6 inh 2 72
COc1ccc(-c2noc(-c3ccc4c(c3)OCO4)n2)cc1	none
COc1ccccc1NS(=O)(=O)c1cccc(C(=O)N/N=C/c2c(C)nn(-c3ccccc3)c2N2CCCC2)c1	ABCB6 inh 2 74
c1cncc(-c2nc3cc4ccccc4cc3[nH]2)c1	FLuc inh counter 82
O=C(c1cccc(-n2cccc2)c1)N1CCN(S(=O)(=O)c2ccccc2Br)CC1	none (no result: ABCB1 block, ABCG2 block, FLuc act counter, FLuc inh counter, Diaphorase act)
CC1(C)Cc2c(sc(NC(=O)c3ccccc3)c2C(=O)O)CO1	FLuc inh counter 59
Cc1cccc(NC(=S)NNC(=O)c2ccc3c(c2)OCO3)c1	FLuc inh counter 79.1
Cc1cc(C(=O)Cn2nnc3ccccc3c2=O)c(C)n1-c1ccccc1F	FLuc inh counter 85
N#Cc1c(N2C(=O)Nc3ccccc3N2O)sc2c1CCCC2	none
O=C1C(C=NCc2ccncc2)=C(O)c2ccccc21	none
Cc1ccc(N2Cc3ccccc3C2=S)cc1	FLuc inh counter 76
CN(CCOc1ccccc1)C(=O)c1ccc2c(c1)OCO2	none (no result: ABCB1 block, ABCG2 block, FLuc act counter, FLuc inh counter, Diaphorase act)
COc1cc(/C=C/C(=O)C2C(=O)C=C(C)OC2=O)cc(OC)c1O (centres undefined)	none
CC(C)C(=O)Nc1ccccc1C(=O)OCC(=O)c1ccc2c(c1)OCCO2	FLuc inh counter 62
N#C/C(=C/c1ccco1)c1nc2ccccc2s1	FLuc inh counter 70
O=C(Nc1ccc2c(c1)OCO2)c1ccc(Cl)s1	FLuc inh counter 60.9
Cc1cccc(NC(=O)c2ccc3c(c2)OCCO3)c1	none (no result: ABCB1 block, ABCG2 block, FLuc act counter, FLuc inh counter, Diaphorase act)
COc1cccc(-c2noc(-c3ccc4c(c3)OCO4)n2)c1	FLuc inh counter 82
COc1ccc(C(=O)NC(=O)Nc2cc(C)ccn2)cc1	FLuc inh counter 92.3
CN(C1CCCCC1)S(=O)(=O)c1ccc(SCC(=O)C(C)(C)C)nc1	none (no result: ABCB1 block, ABCG2 block, FLuc act counter, FLuc inh counter, Diaphorase act)
Cc1noc(C)c1C(=O)OC(C)C(=O)NC(C)c1ccc(Cl)cc1Cl (centres undefined)	none (no result: ABCB1 block, ABCG2 block, FLuc act counter, FLuc inh counter, Diaphorase act)
COc1cc(NC(=O)/C=C/c2ccccc2[N+](=O)[O-])cc(OC)c1	none
CC(C)N1C(=O)C(=O)N(CC(=O)N2c3ccccc3NC(=O)CC2C)C1=O (centres undefined)	none (no result: ABCB1 block, ABCG2 block, FLuc act counter, FLuc inh counter, Diaphorase act)
O=C(COC(=O)c1cccs1)c1ccc2c(c1)OCCO2	FLuc inh counter 95
Cc1[nH]n(-c2ccccc2)c(=O)c1C=NCc1ccco1	none (no result: ABCB6 inh 2)
Cc1cc(C(=O)COC(=O)c2ccc[nH]c2=O)c(C)n1-c1ccccc1F	none (no result: ABCB1 block, ABCG2 block, FLuc act counter, FLuc inh counter, Diaphorase act)
COc1ccc2c(c1)O/C(=C\c1sccc1C)C2=O	FLuc inh counter 86
C=CCN1C(=O)CSc2ccc(C(=O)NCc3ccc(F)cc3)cc21	none (no result: ABCB1 block, ABCG2 block, FLuc act counter, FLuc inh counter, Diaphorase act)
Cc1ccc(C(=O)Nc2sc3c(c2C#N)CCCCC3)cc1C	none
CC1CN(C(=S)Nc2cccc(Cl)c2Cl)CC(C)O1 (centres undefined)	none (no result: ABCB1 block, ABCG2 block, FLuc act counter, FLuc inh counter, Diaphorase act)
O=C(Nc1ccc(OC(=O)c2ccco2)cc1)c1ccco1	FLuc inh counter 66
COc1ccc(/C=C2\C(=O)NC(=S)N2C(=O)c2ccc(C)cc2)cc1	none
NNc1ncnc2c1cnn2-c1ccccc1	none
S=C1c2ccccc2CN1c1ccccc1	none
CC(C)(C)C1CCc2sc(C(=O)NNC(=O)CCl)cc2C1 (centres undefined)	FLuc inh counter 57
CC(C)NC(=O)C1(C)CCN1C/C=C/c1ccccc1 (centres undefined)	none (no result: ABCB1 block, ABCG2 block, FLuc act counter, FLuc inh counter, Diaphorase act)
N#C/C(=C\c1ccco1)c1nc2ccccc2s1	FLuc inh counter 68
CCNC(=O)CC1C(=O)N(c2ccccc2)C(=O)N1CCOC (centres undefined)	none (no result: ABCB1 block, ABCG2 block, FLuc act counter, FLuc inh counter, Diaphorase act)
Cc1ccc(C(=O)COC(=O)c2cccs2)cc1	FLuc inh counter 92
O=C(O/N=C1\CCS(=O)(=O)c2sccc21)c1ccc(F)cc1	none
O=C(/C=C/c1ccc(Cl)cc1Cl)Nc1cccc(S(=O)(=O)NC2=NCCCCC2)c1	FLuc inh counter 55
Cc1ccc(NC(=O)c2ccc3ccccc3n2)nc1	FLuc inh counter 73

Assay outcomes as filed in PubChem BioAssay.
